The labels stand for the following.
B1: NELF-E aptamer (parent)
chain: CCCAACGACUGCCGAGCGAGAUUACGCUUGAGCGCCCCACUGAGGAUGCCCACGGGCGAUUGGGGCACGG

Variants of B1 are the subject of this data set. The experiment in a line: HiTS-RAP. The settings on record: with NELF-E (Drosophila). In a few lines:
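Aptamer DNA templates bearing a T7 promoter and a ter site were sequenced on an Illumina GAIIx flowcell. T7 RNA polymerase then transcribed them in situ, and GST-Tus halted transcription over 30 minutes at 37°C. After a 30-minute room-temperature equilibration with NELF-E-mOrange at 0.064 to 1000 nM in HEPES binding buffer, clusters were imaged, using only the first binding curve. Intensities normalised to sequencing intensity were averaged per sequence and fitted with weighted Hill fits to give Kd, retaining only fits whose variance stayed under 1,000,000.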
Take U41G U47G: the Kd worked out at 7.59 nM.

As to C35G, the Kd was determined as 6.51 nM. To C35U belongs 13 nM. Next, C35A: 6.56 nM. To G56C belongs 37.4 nM; to G56A, 10.3 nM. As to G56U, the Kd turned out to be 5.3 nM. To U41G A43U belongs 26.3 nM; to U41G A43G, 8.31 nM. For G48U C49G, the Kd was found to be 5.14 nM. Next, A39U C66U: 21.2 nM; U41G G45U: 5.07 nM; U41G G45A: 53.9 nM. To U41A A52U belongs 81 nM; to G54A C66U, 16.9 nM; to U41G A67U, 7 nM.

As for U41G A67G, the Kd turned out to be 6.35 nM. Next, C38U A39G: 6.36 nM; G55A A67U: 11.2 nM; A43G A59G: 69 nM. Take U47A A67G: the Kd came out at 12 nM. Next, U47A A67U: 10.5 nM. To A39G U41G belongs 6.74 nM; to A39U G54A, 39.3 nM. To C49U belongs 19.5 nM; to C49A, 20.6 nM; to C49G, 9.21 nM. As to U47G G48U, the dissociation constant Kd stood at 6.17 nM. To U41G G55C belongs 6.95 nM; to U41G G55A, 7.84 nM. To U41G G55U belongs 7.2 nM.

As to A43G A67U, the equilibrium dissociation constant (Kd) amounted to 23.5 nM. As for A46U U47G, the Kd was 5.55 nM. Consider C40A, for which the Kd amounted to 71.3 nM. Regarding C40U, the Kd stood at 56.6 nM.

Regarding C40G, the Kd was 5.55 nM. Next, C38U: 7.54 nM; C38A: 31.4 nM; C38G: 5.24 nM.

In the case of U41G G64C, the Kd turned out to be 7.1 nM. Next, U41G G64U: 5.28 nM; U41G G64A: 6.38 nM; A43U A67U: 37.1 nM. With A52U G56A, the Kd turned out to be 99 nM. To A39U U41A belongs 109 nM; to A39U U41G, 30.7 nM; to A46G G54A, 129 nM. To G44U belongs 7.32 nM; to G44C, 27.5 nM; to G44A, 42.3 nM.

Consider U41G A46U, for which the Kd came to 62.9 nM.

Consider U41G A46G, for which the Kd was found to be 26.2 nM. Next, C40U U41G: 7.61 nM.

Regarding U41C G54A, the equilibrium dissociation constant (Kd) was found to be 103 nM. To G55A G65U belongs 6.71 nM. To U41G C66U belongs 4.15 nM; to C36A G64A, 14.3 nM. Take C51U C66U: the Kd was 7.21 nM.

For the variant A39U, the Kd was 23.5 nM. Next, A39C: 20.5 nM. To A39G belongs 8.97 nM; to U41A A67U, 59.4 nM; to U41C, 68.9 nM.

U41G: the Kd is 5.16 nM. To U41A belongs 73.7 nM; to A39G G54A, 23.3 nM. To U41A G62A belongs 102 nM; to G55U, 6.36 nM; to G55C, 7.14 nM. Next, G55A: 7.36 nM; A52U G63U: 42.2 nM. A52U G63A: the dissociation constant Kd worked out at 50.8 nM. Next, C53U G64A: 4.84 nM; U41G C49U: 28 nM.

Consider G34C, for which the Kd was found to be 9.79 nM. Consider G34U, for which the Kd came to 5.56 nM. Next, C51A: 8.65 nM. To C51G belongs 4.48 nM; to C51U, 6.66 nM. For the variant U41G G42A, the dissociation constant Kd turned out to be 23.5 nM. With U41G G42U, the Kd was 5.09 nM. To C53U belongs 3.8 nM; to C53G, 5.16 nM. To C53A belongs 4.92 nM.

In the case of C36U, the Kd is 6.29 nM.

As to C36G, the Kd is 6 nM. To C36A belongs 8.24 nM; to C50A, 14.7 nM. On to C50U, for which the Kd is 12.2 nM. As to C50G, the Kd was 6.31 nM. For the variant U41G C50U, the Kd amounted to 13.8 nM. To A46U A59G belongs 60.5 nM; to A39U C40G, 5.95 nM. To G54A belongs 11.8 nM. Next, G54U: 6.39 nM; G54C: 10.6 nM; A43G U60C: 20.1 nM.

In the case of U41G C57U, the Kd came to 6.91 nM. Next, A46C: 9.89 nM.

As to A46G, the Kd amounted to 26.5 nM. In the case of A46U, the Kd came to 63.2 nM. To G54A G55A belongs 26.2 nM; to U41A C66U, 85.7 nM. Next, U41G A52G: 4.52 nM. To U41G A52U belongs 16.4 nM; to A52G C53U, 6.67 nM; to G34U C35G, 4.52 nM. Turning to A52U, the Kd came to 15.4 nM. As to A52C, the Kd was found to be 5.64 nM. To A52G belongs 4.24 nM. Next, A39U A52G: 15.5 nM; A39U A67U: 55 nM; A39U A67G: 27.3 nM. Next, G45U A46G: 5.32 nM; A39G C57U: 9.77 nM; G54U G56U: 5.48 nM. As to U41G G65A, the equilibrium dissociation constant (Kd) was determined as 6.9 nM. Turning to U41G G65U, the Kd worked out at 6 nM. To A43G G44U belongs 5.97 nM; to G48U, 5.99 nM. Consider G48C, for which the Kd was found to be 85.4 nM.

With G48A, the Kd is 9.57 nM. To U41G C53U belongs 3.62 nM. To A39U U61A belongs 17.4 nM; to U41G G56A, 5.81 nM; to U41G G56U, 5.56 nM. Next, C37A U41G: 15.9 nM; A39G U61C: 8.88 nM. For U47A G54A, the dissociation constant Kd was determined as 15.1 nM.

On to U41G C51U, for which the dissociation constant Kd was 7.25 nM. To G45U belongs 6.76 nM; to G45C, 39.5 nM; to G45A, 47.8 nM.

Take U41G U61A: the Kd stood at 34.9 nM. On to C37G, for which the Kd came out at 5.85 nM. Next, C37A: 13.7 nM. To C37U belongs 11.1 nM. For G42A, the Kd came to 49.4 nM. For G42C, the dissociation constant (Kd) stood at 44.2 nM. On to G42U, for which the Kd was 10.5 nM. To G54A A59G belongs 73.6 nM; to U41G G62A, 19.9 nM; to U47G, 6.05 nM. To U47A belongs 10.2 nM. Next, U47C: 9.59 nM; A46G A67G: 36.2 nM; A52U C66U: 15.1 nM. Consider A39G G63A, for which the Kd is 87.1 nM.

With C53G G54U, the equilibrium dissociation constant (Kd) came to 4.24 nM.

As to U41G U60C, the Kd turned out to be 9.67 nM. U41G G48A: the Kd amounted to 7.62 nM. In the case of C37U U41G, the Kd was 16.1 nM. Consider C51U A52G, for which the Kd amounted to 7.06 nM.

Take U41G A59U: the Kd turned out to be 31.7 nM. As to U41G A59G, the Kd was found to be 35.1 nM. Next, A52U U61A: 90.9 nM. Next, C57A: 13.9 nM.

In the case of G34C C35G, the Kd came out at 3.76 nM. On to U41G G63U, for which the Kd was found to be 11.8 nM. Take U41G G63A: the equilibrium dissociation constant (Kd) was found to be 16.8 nM. In the case of A43C, the dissociation constant (Kd) came out at 76 nM. To A43U belongs 67 nM. A43G: the Kd was 24.6 nM. To U41G G54A belongs 18.1 nM; to A39U G48A, 49 nM. For G34A U41G, the equilibrium dissociation constant (Kd) was 7.5 nM. Turning to C38U U41G, the dissociation constant (Kd) is 7.77 nM.

Values taken from the RNAGym collection of RNA variant scans (doi:10.1038/nmeth.2970).
